B1: G-CSF: cytokine granulocyte colony stimulation factor (protein, UniProt P09919 31-207, looked up)
Granulocyte …: TPLGPASSLPQSFLLKCLEQVRKIQGDGAALQEKLVSECATYKLCHPEELVLLGHSLGIPWAPLSSCPSQALQLAGCLSQLHSGLFLYQGLLQALEGISPELGPTLDTLQLDVADFATTIWQQMEELGMAPALQPTQGAMPAFASAFQRRAGGVLVASHLQSFLEVSYRVLRHLAQP

Assays:
TET2 [1] = assay: Total TET activity; assay type: cell-based, human; conditions: inhibitor 10 nM for 1 hr prior to FLT3L stimulation for 30 minutes; CD34+ stem/early progenitors; three biological replicates
Method in brief: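 Healthy-donor CD34+ cells, CliniMACS-purified, cultured 4 days in IMDM, 20% human serum, TPO/FLT3L/IL-3/IL-6 (20 ng/mL each), SCF 100 ng/mL. Cytokine-washed, held 4 hrs in IMDM/1% BSA, inhibitor 1 hr, then FLT3L (100 ng/ml) 30 min. Nuclear lysates (Bradford-normalised) on 5-mC-coated wells, 5-hmC detected fluorometrically. Standard curve 0–2 ng, ng/min/mg. Unstimulated and stimulated controls; mean ± SEM, three biological replicates.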

TET2 [2] = assay: TET2 activity and 5-hmC levels upon TPO or G-CSF stimulation; assay type: cell-based; conditions: Fig. S1A-D
Method in brief: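 Total TET activity was measured in nuclear lysates, with protein quantified by Bradford assay, using a fluorescence ELISA in which plate-coated 5-mC substrate is converted to 5-hmC and detected with an anti-5-hmC antibody. 5-hmC content was measured on 200 ng DNA per assay and expressed as a percentage of total DNA.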

| Molecule | Effect on FLT3L-stimulated TET2 activity (TET2 [1]) | 5hm-C levels upon cytokine stimulation (TET2 [2]) | TET2 activity upon cytokine stimulation (TET2 [2]) |
| --- | --- | --- | --- |
| CC(C)(C)c1cc(NC(=O)Nc2ccc(-c3cn4c(n3)sc3cc(OCCN5CCOCC5)ccc34)cc2)no1 [AC2220] | Inhibition of TET2 activity |  |  |
| CNC(=O)c1cc(Oc2ccc(NC(=O)Nc3ccc(Cl)c(C(F)(F)F)c3)cc2)ccn1 [Sorafenib] | Inhibition of TET2 activity |  |  |
| TPO: cytokine thrombopoietin |  | increased | increased |
| B1 |  | increased | increased |

Source: article PMC6697164 (Cancer discovery, 2019)
